# Published values pooled from the literature.
# Compare with care: the assays were run in different laboratories.
# PIK3CD: Phosphatidylinositol 4,5-bisphosphate 3-kinase catalytic subunit delta isoform (PIK3CD, Homo sapiens, UniProt O00329)
SMILES,target,read-out,action,method,tested at,endpoint,result
C=CC(=O)N1CCC([C@@H]2CCNc3c(C(N)=O)c(-c4ccc(Oc5ccccc5)cc4)nn32)CC1,PIK3CD,enzyme activity,inhibitor,,1 µM,inhibition,11%
COc1ccc2[nH]c3c4[nH]c5ccc(OC)cc5c4c4c(c3c2c1)C(=O)NC4=O,PIK3CD,binding,,,1 µM,remaining binding,64%
C1=C/COCc2cc(ccc2OCCN2CCCC2)Nc2nccc(n2)-c2cccc(c2)COC/1,PIK3CD,binding,,,0.1 µM,remaining binding,30%
CCCCC(=O)Nc1ccc(-c2ccc3ncn(CCC)c(=O)c3c2)cn1,PIK3CD,binding,,competition with immobilised ligand,0.5 µM,remaining binding,100%
C[C@H]1CC[C@H](n2c3cnccc3c3cnc(Nc4ccc5c(n4)CCN(C(=O)CO)C5)nc32)CC1,PIK3CD,cell-free assay,,,1 µM,remaining signal,87%
CC(C)S(=O)(=O)c1ccc2nccc(Nc3ccc4sc(C5CCCC5)nc4c3)c2c1,"Phosphatidylinositol 4,5-bisphosphate 3-kinase catalytic subunit delta isoform, with p85 (PIK3CD, Homo sapiens, UniProt O00329)",enzyme activity,inhibitor,,1 µM,activity vs control,91%
Cc1cc(O)c(-c2ccc([C@@H](C)CN(C)C)cc2)c2c1[nH]c(=O)c1sccc12,PIK3CD,enzyme activity,inhibitor,,0.1 µM,inhibition,-6.12%
CO[C@@H]1[C@H](N(C)C(=O)c2ccccc2)C[C@H]2O[C@]1(C)n1c3ccccc3c3c4c(c5c6ccccc6n2c5c31)C(=O)NC4,PIK3CD,enzyme activity,inhibitor,,1 µM,inhibition,0%
C#Cc1cc(-c2cc(Nc3nc(N[C@@H](C)c4ccc(F)cn4)ncc3Cl)n[nH]2)ccc1C=O,PIK3CD,enzyme activity,inhibitor,,0.2 µM,inhibition,29.3%
